Tested on: MS2 coat protein
Experiment: apparent Kd, MS2 coat protein; higher = weaker binding; RNA-MaP array; FMN 200 µM where present
Summary of the method: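 Designs were transcribed by stalled E. coli RNA polymerase on Illumina sequencing-chip clusters. They were titrated with SNAP-549-labelled MS2 coat protein from 0.7 or 1.5 nM, doubling to 3 µM, without and then with constant ligand. Buffer: 100 mM Tris-HCl pH 7.5, 80 mM KCl, 4 mM MgCl2, BSA, DTT, yeast tRNA, Tween-20. Green signal was normalised to red-channel RNA signal and control-cluster median Fmax. Apparent Kd is the median of filtered per-cluster binding-curve fits.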

[1] = designed as: ON switch for flavin mononucleotide, no ligand
[2] = ligand present: flavin mononucleotide, designed as: ON switch for flavin mononucleotide
[3] = designed as: OFF switch for flavin mononucleotide, no ligand
[4] = ligand present: flavin mononucleotide, designed as: OFF switch for flavin mononucleotide

Sequence | apparent Kd [1] | apparent Kd [2] | apparent Kd [3] | apparent Kd [4]
AAAAAAAAAACGCAGGAUAUCCAAAAAAAAACAUGAGGAUCACCCAUGUAAAAAAAAAAAAAAUGGGAGAAGGGUGAAAAAAAAAA | 114 nM | 51 nM | – | –
AAAAAAAAAAGGCAGGAUAUCCAAAAAAAAACAUGAGGAUCACCCAUGUAAAAAAAAAAAAAAUGGGAGAAGGGCCAAAAAAAAAA | 39.2 nM | 14.3 nM | – | –
AAAAAACAAGGAUAUACGCACGAGGAUUGUCUUAAUUUUUGACAUGAGGAUCACCCAUGUAGAAGGUGUUAAAA | – | – | 75.7 nM | 79.2 nM
AAAAAACAUGAGGAUCACCCAUGUCAAAAGACAUGAGGAUAUGUACAGACUUCGGUCUGUACAGAAGGCAUGAAAA | 489 nM | 43.6 nM | – | –
AAAAAACAUGAGGAUCACCCAUGUCUUCGGACGUGAGGAUAUGUACAGACUUCGGUCUGUACAGAAGGCACGUAAA | 51 nM | 23 nM | – | –
AAAAAACAUGAGGAUCACCCAUGUGAGGAUAUCACUAGUCAGUCCUCGGAGUGAGUUCUGAGAAGGCACAUAAA | – | – | 118 nM | 106 nM
AAAAAACAUGAGGAUCACCCAUGUGAGGAUAUGCUAAAAAAAUCCGCAUGAAAAAAUAGCAGAAGGCACAUAAA | – | – | 32.9 nM | 106 nM
AAAAAACAUGAGGAUCACCCAUGUUAGGAUAUCCUGCAGAAAAAAAAAAAAAACUGCAGGAGAAGGAGCAAGGA | – | – | 90 nM | 104 nM
AAAAAACAUGAGGAUCACCCAUGUUAGGAUAUCGUGCAGAAAAAAAAAAAAAACUGCACGAGAAGGAACAAGGA | – | – | 74.5 nM | 98.8 nM
AAAAAAUGAGGAUAUACAUGAAAAAAAAAAAAAAAAAAAAAACAUGAGGAUCACCCAUGUAGAAGGCGUAAAAA | – | – | 51.2 nM | 41.4 nM
AAAAACGGAGGAUAUACAAAAAAAAAAAAAAAAAAAAUGGGACAUGAGGAUCACCCAUGUAGAAGGCCGAAAAA | – | – | 72 nM | 164 nM
AAAAACUCAGGAUAUAUUAUGGGACAAUGAAGGAAGAUAAAACAUGAGGAUCACCCAUGUAGAAGGGAGAAAAA | – | – | 58.5 nM | 67.5 nM
AAAAAGCGAGGAUAUACAUGAGGAUCACCCAUGUAAAAAAAAAGAGAUGAAACAUCAUGUAGAAGGCGCAAAAA | – | – | 211 nM | 134 nM
AAAAAGCGAGGAUAUACAUGAGGAUCACCCAUGUCAAAAGGUAAGACCGCAGAAAAAAGUAGAAGGCGCAAAAA | – | – | 63 nM | 137 nM
AAAAAGUCAGGAUAUCGGAAAAAAAAAAAAAAAAAAAAAAACGAGAAGGGACAUGAGGAUCACCCAUGUAAAAA | – | – | 55.8 nM | 68.2 nM
AAAAAGUCAGGAUAUGUCAAAGGUCACGAAAGUGACAAAGGACAGAAGGGACAUGAGGAUCACCCAUGUAAAAA | – | – | 30.2 nM | 46.1 nM
AAAACACGCGAGAAGGAGGCCUGAUCCUCCACAUGAGGAUCACCCAUGUGCCUAGGAUAUCGCAACCUUUCAGGUUACACCUGG | – | – | 70 nM | 10.2 nM
AAAACAUGAGGAUCACCCAUGUAAAGAUCGGUUAAUUAAAGUGAGGAUAUACAAAAUUUUAUAUAGUAGAAGGCACUGGGUACA | 30.2 nM | 33.4 nM | – | –
AAAACGCAAGGAUAUACAUGAGGAUCACCCAUGUAGACAAUAUAAAGGGUCUCACCAUGUAGAAGGUGCUACCC | – | – | 21.3 nM | 16.5 nM

Sequence | apparent Kd [1] | apparent Kd [2] | apparent Kd [3] | apparent Kd [4]
AAAACUGCUCAGGAUAUUUGUGUGUCAGGGCAUAAAGAAGGGAGCACAUGAGGAUCACCCAUGUGUUGGGUUCC | – | – | 98.5 nM | 149 nM
AAAAGACAUGAGGAUCACCCAUGUCAAGACGUAGGAGGAUAUGUCGUGAAAAAAGACUUGACAGAAGGCCUGUGUC | 18.7 nM | 15.4 nM | – | –
AAAAGACAUGAGGAUCACCCAUGUCAAGACGUGGGAGGAUAUGUAUGGAAACCAGACUGUACAGAAGGCCUCUGUC | 57 nM | 70.5 nM | – | –
AAAAGACAUGAGGAUCACCCAUGUCUUCGGACAUGAGGAUAUGUACAGACUUCGGUCUGUACAGAAGGCAUGUCAA | 39.8 nM | 17.2 nM | – | –
AAAAGACAUGAGGAUCACCCAUGUGAAAACAUACAAGGAUAUGUGUGGAAACCGUACUAUACAGAAGGUGUAUGUC | 34.8 nM | 20 nM | – | –
AAAAGGCUAGGAUAUACCAGUGGGUGUAAGAACUCAAAUUUACAUGAGGAUCACCCAUGUAGAAGGAGUAAAAU | – | – | 20.4 nM | 30.2 nM
AAAAGUUGAGGAUAUACAAAAUGAUUGCGAAAUCAAUUAAAACAUGAGGAUCACCCAUGUAGAAGGCGAUAAAA | – | – | 31.1 nM | 25.9 nM
AAAAUACAUGAGGAUCACCCAUGUGAGUCGAACGCAGGAUAUCGCCGUUGAAAAGGGCGGCGAGAAGGGUGCCGAA | 62.5 nM | 46.8 nM | – | –
AAAAUCGAAGGAUAUACAUAUCCUUUAGCGGCAAUGCCGCGACAUGAGGAUCACCCAUGUAGAAGGUCGUAAAA | – | – | 27.6 nM | 31.5 nM
AAAAUCUAUAGAGGAUAUCGUUCUUAAAGAGAAUGAGAAGGCUAACAAUCAUGAGGACAUGAGGAUCACCCAUGUUGUGACCAU | 19.1 nM | 9.71 nM | – | –
AAAAUGAGUCAAGGAUAUCCGAGCAGAAUGCUAGGAGAAGGUGACAUGAGGAUCACCCAUGUCUCUCCGAGCAUGGUAUUCUCA | – | – | 27.1 nM | 31.9 nM
AAACACGGACAUGAGGAUCACCCAUGUGGCGAAAGCCUAACUAGAAGGCAGUAUGCAAAGCAUUCUGAGGAUAUGGGUUCCGUG | 188 nM | 18.1 nM | – | –
AAACACGGACAUGAGGAUCACCCAUGUGGCGAAAGCCUUGGAAGAAGGCCGAUAGCAAAGCUAUCGGAGGAUAUUCAUACCGUG | 17.2 nM | 5.78 nM | – | –
AAACACGGACAUGAGGAUCACCCAUGUGGCGAUAGCCUUGGGAGAAGGUAUAAAUAAAAUAAUAAUUAGGAUAUUCAUACCGUG | 275 nM | 108 nM | – | –
AAACACGGCGAACCGGCGUUCGUACAUGAGGAUCACCCAUGUCAGGAUAUCUCGAUCUUUGAAUGAGAGAAGGGACAGGAUCCU | – | – | 700 nM | 375 nM
AAACAGCGAAGAUAAUAAUGAAUACAUGAGGAUCACCCAUGUAAGGAUAUCGUCAGGAAUACUGACGAGAAGGUACAUACGCUG | – | – | 16 nM | 22.4 nM
AAACAGGGAGGAUAUACAUAGAUCGUCUAACCUAAUUGGUCACAUGAGGAUCACCCAUGUAGAAGGCCCUUAGG | – | – | 24.6 nM | 144 nM
AAACAGUACGAGAAGGGCUACAUGAGGAUCACCCAUGUAGACGGUCGUGUGGCAGGAUAUCGAACACACCCAAAACGGUGCGUU | – | – | 5.9 nM | 7.43 nM
AAACAUGUCCGAGGAUAUCUGGAAACAUUUCCAAGAGAAGGCGGACAUGAGGAUCACCCAUGUCUCUCCUCAUCAAAUCCGAGU | – | – | 9.24 nM | 89.3 nM

Sequence | apparent Kd [1] | apparent Kd [2] | apparent Kd [3] | apparent Kd [4]
AAAGACAGACAUGAGGAUCACCCAUGUUACGAAGAUACUGGGAGAAGGGCGAUUGCAAAGCAAUCGCAGGAUAUUCGUAUUGUC | 25.8 nM | 13.2 nM | – | –
AAAGACAGAGGAUAUGCACGCCGACCCGGGCGGGAAGUCGGACAUGAGGAUCACCCAUGUAGAAGGCUGAGAAA | – | – | 11.3 nM | 14.8 nM
AAAGAGCGAGGAUAUACAUGAGGAUCACCCAUGUGAAGAUGCAUGGUCUGAACGUCUGGUAGAAGGCGUAUGAA | – | – | 161 nM | 182 nM
AAAGCAACAUGAGGAUCACCCAUGUAGGAUAUCGCUAUUGUAAUCAUGAAACAUGAUUACAAUAGCGAGAAGGACAUAUGCAAA | – | – | 11.3 nM | 12.9 nM
AAAGCCAACGAAGGAUAUACAAACAUGAGGAUCACCCAUGUGUCUUUCGUGUAACUGGAAUUCGGGUAGAAGGUCGUUGACAUA | – | – | 14.9 nM | 21.7 nM
AAAGCGGGAUAGAAGGUCUGCUUGGUGUAUUACAUGAGGAUCACCCAUGUAGAAGGAUAUAUCUCAUUCUUGGGCUCACCCAAA | – | – | 208 nM | 367 nM
AAAGUGUCAGGAUAUUGUUAGUUUAGUUGUUUGUAUUAGUUCGAGAAGGGACAUGAGGAUCACCCAUGUUGAAA | – | – | 34 nM | 32.9 nM
AAAUAAACUACCAAGAUAUCCUCACAUGAGGAUCACCCAUGUCAGGAUAUUUGUCCUAAAAGGACAGAGAAGGGACGUGGUAGA | – | – | 6.24 nM | 14.8 nM
AAAUAAACUAGCAUAAUAACCUCACAUGAGGAUCACCCAUGUAAGGAUAUCUGUCCUAAAAGGACAGAGAAGGUACGUGCUAGG | – | – | 4.72 nM | 4.88 nM
AAAUAACUAGGAUAUCGAGGCACAGACAUGAGGAUCACCCAUGUGUGGUCUUCGUGCUUACGAGAAGGAGUACGGC | – | – | 672 nM | 274 nM
AAAUAAGUUGCAGGAUAUUAUUUUUAAUAAAUAUAAGAAGGGCAACAAACCUCACAUGAGGAUCACCCAUGUACCCAUGCAUCU | – | – | 97.8 nM | 38.4 nM
AAAUACCAAGGAUAUACAUGAGGAUCACCCAUGUACAAACCCGUGGAACGGAUCUUUGGUAGAAGGUGGACAUA | – | – | 13.9 nM | 11.9 nM
AAAUCAGUAGGAUAUACGAUUUUAUGCUAGAUAGAGGGACCACAUGAGGAUCACCCAUGUAGAAGGACUAGAUA | – | – | 20.2 nM | 21.4 nM
AAAUUUAACGAAGGAUAUGGAUACAUGAGGAUCACCCAUGUAUAUUUUGUGAUCUUGUAAAAGUACCAGAAGGUCGUAUACAUA | – | – | 85.7 nM | 208 nM
AAAUUUAACGAAGGAUAUGGUUACAUGAGGAUCACCCAUGUAUAUUUUGUGAUCUUGUUUAAGUUCCAGAAGGUCGUAUACAUA | – | – | 74.1 nM | 294 nM
AACAAGAGGAUCACCCAUGUAACAUGAGGAUCACCCAUGUUCAAGGAUAUGUACAUGAUACAUGUACAGAAGGUGAAUUGGACU | – | – | 21 nM | 36.2 nM
AACACGAGAGGUGUUGUCUAAUCACAUGAGGAUCACCCAUGUAAGGAUAUCGCGGCUAUCGGCAUCGAGAAGGUACAGGGAGCA | – | – | 17.8 nM | 38.2 nM
AACACGCUAACAAGCGACAUGAGGAUCACCCAUGUAAGGACACAGGAUAUCCGGAGUCAUAGGCCGGAGAAGGGUGAUCCUACC | 33.4 nM | 19.7 nM | – | –

From the EternaBench riboswitch data
